Measured values reported in ChEMBL document CHEMBL1212828, “Synthesis and biological evaluation of novel pyrazole compounds” (Bioorg Med Chem, 2010).
Activity calls are given as the source filed them. No cut-off for these calls is given here.

Legend:
[1] = system: Rattus norvegicus; assay: Antiinflammatory activity in Wistar albino rat assessed as inhibition of formalin-induced paw edema at 20 mg/kg, po administered 1 hr prior to formalin challenge measured after 4 hrs relative to control; format: functional
Procedure, shortened: (§1)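 Male Wistar rats, 180–200 g, groups of five; single oral dose 1 h before 2% formalin (0.1 mL) into subplantar left hind paw under light ether anaesthesia. Paw volume read by water plethysmometer at baseline and 1, 2, 3, 4 h; % inhibition = control (Vt−Vo) minus treated (Vt−Vo), over control, ×100. Means ± SEM; ANOVA with Student–Newman–Keuls.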

[2] = system: Rattus norvegicus; assay: Antiinflammatory activity in po dosed Wistar albino rat assessed as inhibition of formalin-induced paw edema after 3 hrs relative to control; format: functional
[3] = system: SH-SY5Y; assay: Neuroprotective activity in human SH-SY5Y cells; format: functional, cell-based
Procedure, shortened: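 SH-SY5Y cells seeded at 2 × 10^5/mL in DMEM-F12 with 5% FBS; after 24 h medium replaced by supernatant of THP-1 cells stimulated 24 h with LPS + IFN-γ, or by medium containing 250 µM H2O2, with compound added at transfer. Cell death measured by LDH assay 72 h later; five independent experiments; randomized block ANOVA.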

[4] = system: THP-1; assay: Antiinflammatory activity in human THP1 cells assessed as reduction in LPS and IFN-gamma-induced MCP level after 24 hrs; format: functional, cell-based
Procedure, shortened: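 THP-1 cells (5 × 10^5 cells/mL, DMEM-F12 with 5% FBS) pretreated 15 min with compound or DMSO vehicle, then stimulated with 0.5 µg/mL LPS plus 150 U/mL IFN-γ. After 24 h, MCP-1 in cell-free medium measured by ELISA. IC50 estimated from concentration–response; randomized block ANOVA.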

[5] = system: Rattus norvegicus; assay: Antiinflammatory activity in Wistar albino rat assessed as inhibition of formalin-induced paw edema at 20 mg/kg, po administered 1 hr prior to formalin challenge measured after 3 hrs relative to control; format: functional; procedure, shortened: as §1
[6] = target: T1, Prostaglandin G/H synthase 1 (Ovis aries) (UniProt P05979); assay: Inhibition of ovine COX1 at 100 uM
T1 sequence (whole entry): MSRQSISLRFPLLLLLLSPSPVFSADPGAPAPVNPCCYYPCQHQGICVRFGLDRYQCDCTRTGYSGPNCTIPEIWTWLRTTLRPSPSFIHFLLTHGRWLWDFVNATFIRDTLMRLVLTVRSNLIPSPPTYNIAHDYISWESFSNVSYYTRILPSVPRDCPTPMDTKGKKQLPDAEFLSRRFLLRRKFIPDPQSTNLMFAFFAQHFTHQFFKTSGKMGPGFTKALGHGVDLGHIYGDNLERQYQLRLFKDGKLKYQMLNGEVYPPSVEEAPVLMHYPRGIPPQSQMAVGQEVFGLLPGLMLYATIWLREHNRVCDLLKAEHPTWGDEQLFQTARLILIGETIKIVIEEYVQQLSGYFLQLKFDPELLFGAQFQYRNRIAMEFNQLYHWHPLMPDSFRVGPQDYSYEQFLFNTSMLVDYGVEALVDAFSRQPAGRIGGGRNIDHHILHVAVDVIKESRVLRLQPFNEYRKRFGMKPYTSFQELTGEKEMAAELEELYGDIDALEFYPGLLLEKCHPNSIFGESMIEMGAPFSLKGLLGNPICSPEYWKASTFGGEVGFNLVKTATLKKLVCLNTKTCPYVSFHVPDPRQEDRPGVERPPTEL
Procedure, shortened: (§2)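 Screening kit with ovine COX-1 and human recombinant COX-2, run per manufacturer's protocol; percent inhibition of prostaglandin production measured for each isoform.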

[7] = system: Rattus norvegicus; assay: Antiinflammatory activity in Wistar albino rat assessed as inhibition of formalin-induced paw edema at 20 mg/kg, po administered 1 hr prior to formalin challenge measured after 1 hr relative to control; format: functional; procedure, shortened: as §1
[8] = target: T2, Prostaglandin G/H synthase 2 (Homo sapiens) (UniProt P35354); assay: Inhibition of human COX2 at 100 uM; procedure, shortened: as §2
T2 sequence (whole entry): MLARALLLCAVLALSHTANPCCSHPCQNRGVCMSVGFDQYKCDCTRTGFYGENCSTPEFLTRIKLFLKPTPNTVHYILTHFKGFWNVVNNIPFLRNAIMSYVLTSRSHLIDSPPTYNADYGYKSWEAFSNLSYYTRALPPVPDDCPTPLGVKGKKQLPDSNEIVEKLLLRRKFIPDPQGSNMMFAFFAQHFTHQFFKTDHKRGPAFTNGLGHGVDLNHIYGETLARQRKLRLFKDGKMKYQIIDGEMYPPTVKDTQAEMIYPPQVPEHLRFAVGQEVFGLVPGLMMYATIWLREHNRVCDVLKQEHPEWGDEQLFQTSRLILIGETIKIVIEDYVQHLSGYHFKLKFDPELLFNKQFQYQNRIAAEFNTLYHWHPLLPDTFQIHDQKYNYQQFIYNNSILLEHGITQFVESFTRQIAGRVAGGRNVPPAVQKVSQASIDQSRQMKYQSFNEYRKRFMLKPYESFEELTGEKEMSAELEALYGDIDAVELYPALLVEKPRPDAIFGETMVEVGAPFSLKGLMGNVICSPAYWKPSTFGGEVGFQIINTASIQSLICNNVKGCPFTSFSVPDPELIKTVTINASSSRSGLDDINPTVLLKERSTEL

[9] = system: Rattus norvegicus; assay: Antiinflammatory activity in Wistar albino rat assessed as inhibition of formalin-induced paw edema at 20 mg/kg, po administered 1 hr prior to formalin challenge measured after 2 hrs relative to control; format: functional; procedure, shortened: as §1
[10] = system: Rattus norvegicus; assay: Toxicity in Wistar albino rat assessed as ulcerogenic activity at 300 mg/kg, po qd for 3 days; format: organism-based; design: dose 300 mg/kg, route oral; conditions: in vivo, 72 h
Procedure, shortened: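 Rats in groups of five, fasted 12 h with water ad libitum; oral dosing in two equal portions at 0 and 12 h for three days, 300 mg/kg per day; control given 1% gum acacia. Killed 6 h after last dose; stomach opened along greater curvature, saline-washed, inspected under 3× lens for hyperemia, hemorrhage, erosion or ulcer.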

[11] = system: Rattus norvegicus; assay: Antiinflammatory activity in Wistar albino rat sub-acute inflammatory model assessed as inhibition of formalin-induced paw edema at 20 mg/kg, po administered 1 hr prior to formalin challenge measured on day 1 relative to control; format: functional
Procedure, shortened: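 Male Wistar rats, 180–200 g, five per group, dosed orally 20 mg/kg daily for 7 consecutive days. Formalin (2%, 0.1 mL) injected subplantar into left hind paw under light ether 1 h after dosing, repeated on day 3. Paw volume measured plethysmographically on days 1 and 8; inhibition expressed relative to untreated controls.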

[12] = system: THP-1; assay: Cytotoxicity against human THP1 cells assessed as reduction in cell viability; format: cell-based
Procedure, shortened: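 THP-1 cells in DMEM-F12 with 5% FBS, 24-well plates, pretreated 15 min with compound or DMSO vehicle, then stimulated with LPS 0.5 µg/mL plus IFN-γ 150 U/mL for 24 h. Death read as supernatant LDH (iodonitrotetrazolium formazan, 490 nm, fraction of Triton X-100 lysate); survival by MTT; MCP-1 by ELISA. Concentration effects by randomized block ANOVA; 8–11 independent experiments.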

[13] = Acute toxicity in Wistar albino rat after 24 hrs; format: organism-based; conditions: in vivo, read-out: ALD50
Procedure, shortened: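 Male Wistar albino rats (180–200 g), fasted 24 h, groups of five; compound given orally in graded doses of 0.1–3.0 g/kg. Mortality recorded at each dose after 24 h to estimate approximate acute lethal dose (ALD50).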

| Structure (SMILES) | inhibition in vivo at 20 mg/kg [1] [%] | ED50 [2] [mg/kg] | Activity [3] | IC50 [4] [µM] | inhibition in vivo at 20 mg/kg [5] [%] | inhibition [6] [%] | inhibition in vivo at 20 mg/kg [7] [%] | inhibition [8] [%] | inhibition in vivo at 20 mg/kg [9] [%] | Activity [10] [%] | inhibition in vivo at 20 mg/kg [11] [%] | EC50 [12] [µM] | LD50 at 24 h [13] [mg/kg] | IC50 ([4]; Homo sapiens, THP-1, 24 h, read-out: IC50) [µM] |
| --- | --- | --- | --- | --- | --- | --- | --- | --- | --- | --- | --- | --- | --- | --- |
| N#Cc1cnn(-c2ccccc2)c1NC(=O)C(=O)Nc1c(C#N)cnn1-c1ccccc1 | 58 | 17.5 | Active | 250 | 50 | 11.2 | 44 | 14 | 41 | 0 | 43 | 100 | > 300 | – |
| CC(NC(=O)C(=O)Nc1c(C#N)cnn1-c1ccccc1)c1ccccc1 (stereo unspecified) | 50 | 19.6 | inactive | – | 46 | 24.5 | 50 | 33.8 | 27 | 10 | 39 | 500 | > 300 | 150 |
